Assay results from the array DNA melting data of Ke et al. (doi:10.1101/2024.01.08.574731).

Columns and labels:
[1] = folding enthalpy; higher = less favourable; fluorescence melt of hairpins on a sequencing array, two-state fit; details: sodium 0.088 M
How it was run: (§1)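 In 50 mM Na-HEPES pH 8.0 containing 25 mM NaCl, hairpins from the library on a sequenced MiSeq flow cell were imaged for Cy3 fluorescence at 2.5 °C steps up to 60 °C, with Cy3 and quencher oligos annealed. After normalisation to pre-quench Cy3 and to control constructs, two-state fits with bootstrapping gave melting temperature and folding enthalpy. Four replicates were combined by inverse-variance weighting, and fitted temperatures were shifted up by 9.35 °C to match UV melts.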

[2] = melting temperature; fluorescence melt of hairpins on a sequencing array, two-state fit, raised by 9.35 °C to match UV melts; details: sodium 0.088 M
How it was run: as §1

Sequence | folding enthalpy [1] [kcal/mol] | Tm [2] [°C]
GATCTAGAATTAGATC ((((((....)))))) | -35 | 45.2
GATCTAGACGTAGATC ((((((....)))))) | -38.9 | 44.8
GATCTAGAGTAGATC ((((((...)))))) | -28.1 | 34.8
GATCTAGAGTTAGATC ((((((....)))))) | -24 | 37.7
GATCTAGCACTAGATC ((((((....)))))) | -43.9 | 47.1
GATCTAGCAGTAGATC ((((((....)))))) | -31.2 | 43.2
GATCTAGCTATAGATC ((((((....)))))) | -40.2 | 47.7
GATCTAGGCCTAGATC ((((((....)))))) | -56 | 52.4
GATCTAGTCATAGATC ((((((....)))))) | -38.4 | 50
GATCTAGTGATAGATC ((((((....)))))) | -34.5 | 45.7
GATCTAGTTGTAGATC ((((((....)))))) | -28.2 | 41.2
GATCTATAAATAGATC ((((((....)))))) | -35.4 | 39.9
GATCTATAGCTAGATC ((((((....)))))) | -28.7 | 36.5
GATCTATATTTAGATC ((((((....)))))) | -34.6 | 43.1
GATCTATCCGTAGATC ((((((....)))))) | -30.1 | 43.1
GATCTATCGCTAGATC ((((((....)))))) | -15 | 39.8
GATCTATCGGTAGATC ((((((....)))))) | -24.7 | 39.1
GATCTATGATAGATC ((((((...)))))) | -25.2 | 37.3

Sequence | folding enthalpy [1] [kcal/mol] | Tm [2] [°C]
GATCTATTAATAGATC ((((((....)))))) | -37.8 | 45.2
GATCTATTATTAGATC ((((((....)))))) | -34.1 | 43.2
GATCTATTCTTAGATC ((((((....)))))) | -40.9 | 44.8
GATCTATTGTAGATC ((((((...)))))) | -22.8 | 41
GATCTATTTGTAGATC ((((((....)))))) | -35 | 45.2
GATCTCAACCGAGATC ((((((....)))))) | -45.1 | 51.9
GATCTCACAAGAGATC ((((((....)))))) | -38.7 | 53.7
GATCTCACCGGAGATC ((((((....)))))) | -43.9 | 52.2
GATCTCACGGGAGATC ((((((....)))))) | -39.3 | 51.7
GATCTCACTAGAGATC ((((((....)))))) | -40.9 | 54.3
GATCTCACTGAGATC ((((((...)))))) | -34 | 52.1
GATCTCACTGGAGATC ((((((....)))))) | -40 | 51.3
GATCTCAGACGAGATC ((((((....)))))) | -36.9 | 51.2
GATCTCAGAGAGATC ((((((...)))))) | -36 | 55.4
GATCTCAGCCGAGATC ((((((....)))))) | -39.6 | 52.6
GATCTCAGCGGAGATC ((((((....)))))) | -38.3 | 53.7
GATCTCAGTAGAGATC ((((((....)))))) | -37.4 | 54.1
GATCTCAGTCGAGATC ((((((....)))))) | -35.1 | 54.1
